# Many of the other results were omitted from the sample, so hits are more common in it than they were.
# H69AR inhibit: proliferation blockers of H69AR lung cancer cells, primary screen, cell-based, human, 86K library; viability, % at 10 µM; 6% of 85,000 active; H69AR lung tumor viability, ATP luminescence, 72 h; active compounds read low; AID 598, 2007;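 active = viability at or below 40%; inactive = viability above 40%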;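 note: multidrug resistant small cell line overexpressing MRP-1 efflux transporter; 100% = mean luminescence of untreated control wells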
# HCT116 PTEN-null: growth suppression of PTEN-null HCT116, primary screen, cell-based, CellTiter-Glo | viability, % at 10 µM | HCT116 PTEN-null viability, 60 h; active compounds read low | 1.2% of 140,000 active;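 active = viability at or below a set limit, 4 SD under the median of all tested compounds, cut at about 3.7% in these data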;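 note: PTEN knockout HCT116 line with beta catenin targeted HCT116 as companion control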
# HUVEC prolif 384: inhibitors of HUVEC proliferation, primary screen, cell-based, 384-well | viability, % at 10 µM (by protocol) | AID 648, 2007 | 1.1% of 86,000 active | CellTiter-Glo luminescence, 72 h; active compounds read low;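 active = viability at or below 30%; inactive = viability above 30%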;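 note: 100% = median luminescence of DMSO-only cell control wells on each plate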
# Lung fibro prol: antiproliferative effect on LL 47 fibroblasts – human, LL 47 cells, CellTiter-Glo luminescence, primary screen | LL 47 human lung fibroblast viability, ATP luminescence; active compounds read low | viability, % at 10 µM | 1.1% of 85,000 active;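 active = viability at or below 50% in the single dose screen; inactive = viability above 50%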;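 note: compound exposure lasted 72 h before the ATP readout; 100% = median luminescence of untreated cell-only wells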
#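 Material: human lung fibroblast line LL 47, low passage; Evaluation: viability percentage against median untreated-cell control; Buffer or medium: 15% FBS in IMEM; Incubation: 72 h compound exposure at 37 °C after overnight plating; Dosing: 0.1% DMSO in all compound wells; Measured by: CellTiter-Glo luminescence.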
# HCT116 bCat-KO: primary screen for growth suppressors in beta-catenin knockout HCT116 cells (colon tumor, human) | HCT116 beta-catenin knockout viability, CellTiter-Glo, 60 h; active compounds read low | viability, % at 10 µM | 1.5% of 140,000 active | AID 818, 2007;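 active = viability at or under a set limit, the compound median less 4 SD, cut at about 6% in these data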;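 note: 0% = Hyamine 1622 control at 20 µM and 100% = untreated cell control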
# * marks the source's active call; other numbers are inactive results; . = not tested or not shown.
SMILES,H69AR inhibit,HCT116 PTEN-null,HUVEC prolif 384,Lung fibro prol,HCT116 bCat-KO
CCOC(=O)N1CCC(=NNC(=O)COc2cccc(C)c2)CC1,.,101.7,.,.,93.4
CCc1ccc(NC(=O)C(C)OC(=O)c2ccc(N3CCCC3)c([N+](=O)[O-])c2)cc1 (stereo not drawn),.,84.4,.,.,78.9
O=C(/C=C/c1ccccc1Cl)c1ccccc(=O)c1O,.,2.1*,.,.,1.3*
CC(=O)c1cccc2c(O)c(C3=Nc4ccccc4C3=O)[nH]c12,1.5*,35.5,36.0,61.2,38.2
O=C(NCCC1=CCCCC1)C1CCN(C(=O)c2ccc(Br)cc2)CC1,.,69.3,.,.,72.7
Cc1ccc2c3c(c(SCC(=O)Nc4nonc4C)nc2c1)CCCC3,16.1*,99.7,76.0,87.9,92.6
CCc1nc(Nc2ccc(OC)c(OC)c2)c2nnn(Cc3ccccc3Cl)c2n1,55.7,61.6,26.6*,84.2,51.6
Cc1ccc2cc(CN(CCCO)S(=O)(=O)c3cccc4nsnc34)c(=O)[nH]c2c1,72.3,107.4,90.8,98.8,98.7
NC(N)=N/N=C/c1ccccc1,99.5,81.0,98.6,96.3,91.1
Cc1c(Cl)c([N+](=O)[O-])nn1CC(=O)Nc1ccc2c(c1)OCO2,.,97.5,.,.,89.4
Cc1nc(SCc2nc3ccccc3[nH]2)c2oc3ccccc3c2n1,65.1,46.8,87.2,89.6,58.2
CCOc1ccc(-n2c(SCC(=O)Nc3cc(C)on3)nnc2-c2c[nH]c3ccccc23)cc1,27.3*,86.4,59.5,90.3,91.2
COc1cc2c(cc1OC)C(c1ccc3c(c1)OCO3)C1=C(CC(C)(C)CC1=O)N2 (stereo not drawn),62.9,74.0,80.6,95.7,79.2
C/C(Cl)=C/Cn1c(SCC(C)C)nc2c1c(=O)[nH]c(=O)n2C,35.3*,.,76.8,57.1,.
Cc1nc(-c2ccccc2)cc(N2CCCC2)n1,.,98.5,.,.,100.8
CCCCc1ccc(-c2csc(/C(C#N)=C\c3ccc(C)o3)n2)cc1,.,86.8,.,.,95.4
CC(C)(C)C(=O)/C=c1\[nH]c(=O)/c(=C\c2ccc(F)cc2)s1,17.7*,37.7,65.8,74.8,38.9
COC(=O)NC(=S)Nc1ccc(Oc2ccc(Cl)cc2Cl)c(Cl)c1,24.3*,26.1,56.8,103.4,22.6
O=S(=O)(N/N=C\c1ccc2c(c1)OCO2)c1ccc(Cl)cc1,.,88.7,.,.,96.2
C1CCC(C(CC2CCCCN2)C2CCCCC2)CC1 (stereo not drawn),1.3*,2.2*,1.6*,1.8*,1.5*
Cc1nn(Cc2c(Cl)cccc2Cl)c(C)c1NC(=O)c1sc2ccccc2c1Cl,.,87.3,.,.,91.0
CCOc1ccccc1-n1c(SCC(=O)Nc2ccc(CC)cc2)nc2n[nH]c(C)c2c1=N,.,3.7*,.,.,5.0*
COc1ccc(Cl)cc1NC(=O)NC(C)c1ccncc1 (stereo not drawn),51.9,71.8,87.1,100.9,80.5
CC(=O)c1c(C)nc(-c2ccc3c(c2)OCO3)n1O,84.4,92.5,81.3,104.5,91.8
CCOC(=O)N1CCN(C(=S)Nc2ccc(C)cc2)CC1,.,95.2,.,.,93.0
SMILES,H69AR inhibit,HCT116 PTEN-null,HUVEC prolif 384,Lung fibro prol,HCT116 bCat-KO
Cn1c(=O)[nH]c(=O)c2c1nc(Br)n2Cc1ccccc1Cl,27.1*,78.3,101.3,97.1,89.0
CCCCCN1CSC(=S)N(Cc2ccccc2)C1,.,3.3*,.,.,5.6*
O=C(c1cccc(F)c1)N1CCCN(C(=O)c2cccc(F)c2)CC1,.,98.5,.,.,94.1
O=C(Nc1cccc(-c2nc3ncccc3o2)c1)c1cc2ccccc2o1,15.6*,76.9,48.6,108.3,94.3
Cc1ccsc1/C=C/c1ccc2cccc(O)c2n1,17.7*,4.1,62.1,44.9*,5.0*
Cc1ccc(OCC(=O)Nc2ccc(O)c(-c3nc4ccccc4o3)c2)cc1,13.1*,71.4,3.0*,53.7,86.1
Cn1ncc(N=Cc2ccccc2)c1C(=O)Nc1cccc(Cl)c1,37.6*,61.8,61.0,77.6,59.0
COc1ccc(C(CCNCc2ccc(F)cc2)c2ccc(F)cc2)cc1 (stereo not drawn),.,1.2*,.,.,1.2*
COC(=O)/C=C1/N/C(=N\c2nc(C)cc(C)n2)N(c2ccc(Cl)cc2)C1=O,.,83.3,.,.,69.7
N#CC1=C(N)n2c(s/c(=C\c3ccco3)c2=O)=C(C#N)C1c1ccco1 (stereo not drawn),38.5*,89.7,74.6,92.2,91.0
CN(C)CCCN1c2ccccc2Sc2ccc(C(F)(F)F)cc21,1.5*,13.3,46.8,41.3*,11.0
Cc1ccc(S(=O)(=O)N(Cc2cc3cc4c(cc3[nH]c2=O)OCCO4)CC2CCCO2)cc1 (stereo not drawn),65.4,85.5,66.3,98.6,78.8
CCOC(=O)CSc1nc2cc(OCC)ccc2cc1C#N,31.1*,87.1,62.8,102.2,92.2
C/C(=N\O)C(=O)NCCN(C)C,.,106.1,.,.,97.5
COC(=O)c1c(NC(=O)COC(=O)CNC(=O)C2CCCCC2)sc(C)c1C,.,87.4,.,.,85.6
CCc1ccc(C(C(=O)NCCOC)N(C(=O)Cn2nnc3ccccc32)c2cccnc2)cc1 (stereo not drawn),95.1,82.2,97.8,97.8,102.4
COC(=O)C1=C(C)N(c2ccc(C(=O)OC)cc2)C(=O)C1,103.9,77.0,105.4,102.5,82.5
COc1cccc(N2CC(O)=C(c3nc4ccccc4c(=O)[nH]3)C2=N)c1,28.9*,16.7,61.7,66.3,18.0
Cc1c(C#N)c2ccccc2n1CC(=O)N1CCCc2ccccc21,32.0*,80.1,91.5,93.3,88.0
COc1ccc(-c2nc(N)ncc2Oc2ccccc2Br)c(O)c1,38.2*,92.2,91.6,83.8,93.3
Cc1nn(Cc2ccc(Cl)cc2)c(C)c1NC(=O)c1cc(-c2ccc3c(c2)OCO3)on1,81.4,83.5,49.2,104.9,91.9
CCCCCCCCNC(=O)c1cccnc1SCC(=O)Nc1ccccc1OC,.,95.1,.,.,91.9
Cc1ccc(/C=C/C(=O)Nc2nnc(SCc3ccc(C#N)cc3)s2)o1,.,93.2,.,.,83.8
COc1ccc(NC(=S)NN(C)C(=S)Nc2ccc(OC)cc2)cc1,.,35.3,.,.,41.7
CN(CCO)c1nc(N)c2c(N)nc3c(c2c1C#N)CC(=O)N3C1CCCC1,31.1*,43.3,70.7,93.6,32.6
CCN(C(=O)c1coc(=O)c(Br)c1)c1ccc2c(c1)OCO2,2.0*,84.9,76.7,92.0,83.2
CCOC(=O)C1=C(c2ccccc2)Nc2ncnn2C1c1cc(OC)ccc1OC (stereo not drawn),39.2*,90.4,99.6,100.8,99.3
Cc1cc(/C=N/n2cnnc2)c(C)n1-c1ccc(OCc2ccc(F)cc2)cc1,18.6*,11.9,54.9,74.7,8.6

# Source: PubChem BioAssay (SRMLSC)
